In assay [1] the test system is A549. Kind of assay: Growth inhibition of human A549 cells after 72 hrs by MTT assay. It is filed as functional, cell-based. As to conditions: A549, 72 h. Put shortly:
(§1)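 Cells grown in RPMI-1640 with 10% FBS, penicillin/streptomycin, 37 °C, 5% CO2; seeded 1-3 × 10^4/well, treated 24 h later in triplicate wells for 72 h. MTT (5 mg/mL) added in fresh medium for 4 h, formazan dissolved in DMSO, OD490 read; IC50 = concentration reducing absorbance by 50% versus vehicle-treated wells; triplicate experiments.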
In general terms: Formazan colour is commonly taken as a measure of viable cells.

The nature of assay [2]: Growth inhibition of human SGC7901 cells after 72 hrs by MTT assay. It is filed as functional, cell-based. The following applies: SGC-7901, 72 h. A digest of the protocol:
as §1

A short description of assay [3]: Growth inhibition of human HT1080 cells after 72 hrs by MTT assay. As to conditions: HT-1080, 72 h. It is filed as functional, cell-based. Put shortly: as §1
Assay [4] addresses T1, Tubulin (Homo sapiens) (UniProt P68371+Q9H4B7+P0DPH7+P68366+Q13509+Q71U36+P04350+Q3ZCM7+P07437+P68363+Q9BQE3+Q6PEY2+Q13885+Q9BVA1+Q9BUF5). Kind of assay: Induction of distortions in tubulin assembly in human HT1080 cells assessed as abnormal mitotic spindle formation at 2 fold IC50 level incubated for 48 hrs by immunofluorescence staining based fluorescence microscopy. It counts as cell-based. As to conditions: HT-1080. Put shortly: (§2)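 Fixed in 4% formaldehyde/PBS 30 min at -20 °C, permeabilised with 0.1% Triton X-100, blocked in 5% BSA. Stained with α-tubulin primary (1:100, overnight 4 °C) and FITC anti-mouse secondary (1:1000, 3 h 37 °C), DAPI nuclei; fluorescence microscopy.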

In assay [5] the target is T1, Tubulin (Homo sapiens). In words: Induction of distortions in tubulin assembly in human SGC7901 cells assessed as abnormal mitotic spindle formation at 2 fold IC50 level incubated for 48 hrs by immunofluorescence staining based fluorescence microscopy. It counts as cell-based. The following applies: SGC-7901. Put shortly:
as §2

Assay [6] deals with Tubulin (Bos taurus) (UniProt Q6B856+Q862L2+Q862F3). In words: (§3) Inhibition of bovine brain tubulin polymerization incubated for 90 mins by fluorescence-based assay. Put shortly:
(§4)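 Fluorescence kit assay with purified bovine tubulin resuspended in ice-cold G-PEM (80 mM PIPES, 2 mM MgCl2, 0.5 mM EGTA, 1 mM GTP, 20% glycerol) and added to drug or DMSO vehicle. Reaction started by warming from 4 °C to 37 °C.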

For assay [7], the target named is Tubulin (Bos taurus, UniProt Q6B856+Q862L2+Q862F3). The description is as §3. Put shortly:
as §4

Activity calls are given as the source filed them. No cut-off for these calls is given here.

The term IC50 denotes the concentration needed to halve the response being measured. Read a low IC50 as inhibition by little substance. Regarding `COC(=O)Nc1nc2cc([Se]c3c[nH]c4ccc(C#N)cc34)ccc2[nH]1`, the IC50 came out at 5.07 µM in assay [1], 1.11 µM in assay [2] and 0.95 µM in assay [3].
On to `COC(=O)Nc1nc2cc(Sc3c[nH]c4ccc(C#N)cc34)ccc2[nH]1`, for which the IC50 in assay [1] is 5.14 µM; in assay [2], 0.12 µM; in assay [3], 0.62 µM.
With `COC(=O)Nc1nc2cc([S+]([O-])c3c[nH]c4ccc(Br)cc34)ccc2[nH]1` (stereo not drawn), the values for the IC50 in assay [1], in assay [2] and in assay [3] were above 10 µM, 5.19 µM and above 10 µM, respectively.
For `COC(=O)Nc1nc2cc([Se]c3c(C)[nH]c4ccccc34)ccc2[nH]1`, the IC50 was determined as 3.83 µM in assay [1], 0.23 µM in assay [2] and 0.27 µM in assay [3].
With `COC(=O)Nc1nc2cc([S+]([O-])c3c(C)[nH]c4ccc(F)cc34)ccc2[nH]1` (stereo not drawn), the IC50 is 3.27 µM in assay [1], 3.51 µM in assay [2] and above 10 µM in assay [3].
Turning to `COC(=O)Nc1nc2cc(C(=O)c3cccs3)ccc2[nH]1` [NOCODAZOLE], the results for the IC50 in assay [1], in assay [2] and in assay [3] were 0.12 µM, 0.08 µM and 0.14 µM, respectively. The result in assay [4] and in assay [5] was Active.
For `COC(=O)Nc1nc2cc(S(=O)(=O)c3c[nH]c4ccc(C#N)cc34)ccc2[nH]1`, the IC50 in assay [1], in assay [2] and in assay [3] was above 10 µM throughout.
On to `COC(=O)Nc1nc2cc([Se]c3c[nH]c4ccccc34)ccc2[nH]1`, for which, in assay [6], the inhibition result is “Dose-dependent effect”. The IC50 in assay [7] was 3.6 µM; in assay [1], 0.15 µM; in assay [2], 0.098 µM; in assay [3] it was 0.13 µM. The outcome in assay [4] and in assay [5] was Active.
As for `COC(=O)Nc1nc2cc(Sc3c(C)[nH]c4ccccc34)ccc2[nH]1`, the IC50 in assay [1] was found to be 0.83 µM; in assay [2], 0.51 µM; in assay [3] it was 0.97 µM.
For the molecule `COC(=O)Nc1nc2cc([S+]([O-])c3c(C)[nH]c4ccccc34)ccc2[nH]1` (stereo not drawn), the IC50 in assay [1] is 7.98 µM; in assay [2] it was 9.93 µM; in assay [3] it was 9.85 µM.
Take `COC(=O)Nc1nc2cc(Sc3c[nH]c4ccc(Br)cc34)ccc2[nH]1`: the inhibition result in assay [6] is “Dose-dependent effect”. Moreover, the IC50 in assay [7] was determined as 8.2 µM; in assay [1] it was 1.19 µM; in assay [2], 2.12 µM; in assay [3], 1.33 µM.
For the molecule `COC(=O)Nc1nc2cc(Sc3c(C)[nH]c4ccc(F)cc34)ccc2[nH]1`, the IC50 in assay [1] is 2.52 µM; in assay [2], 1.2 µM; in assay [3], 3.27 µM.
Take `COC(=O)Nc1nc2cc(S(=O)(=O)c3c[nH]c4ccccc34)ccc2[nH]1`: the concentration for half-maximal inhibition (IC50) in assay [1] was 4.21 µM; in assay [2], 1.26 µM; in assay [3], 2.01 µM.
For `COC(=O)Nc1nc2cc(Sc3c(C)[nH]c4ccc(Cl)cc34)ccc2[nH]1`, in that order: 7.33 µM, 3.38 µM and 4.13 µM.
With `COC(=O)Nc1nc2cc(S(=O)(=O)c3c(C)[nH]c4ccc(Cl)cc34)ccc2[nH]1`, the IC50 in assay [1], in assay [2] and in assay [3] was above 10 µM in each case.
Turning to `COC(=O)Nc1nc2cc([Se]c3c(C)[nH]c4ccc(Cl)cc34)ccc2[nH]1`, the IC50 in assay [1] was 2.98 µM; in assay [2], above 10 µM; in assay [3], above 10 µM.
Turning to `COC(=O)Nc1nc2cc(S(=O)(=O)c3c(C)[nH]c4ccc(F)cc34)ccc2[nH]1`, the values for the IC50 in assay [1], in assay [2] and in assay [3] were 9.08 µM, 4.18 µM and above 10 µM, respectively.
As to `COC(=O)Nc1nc2cc([Se]c3c[nH]c4ccc(Br)cc34)ccc2[nH]1`, the IC50 in assay [1] worked out at 2.21 µM; in assay [2], 2.15 µM; in assay [3], 2.75 µM.
With `COC(=O)Nc1nc2cc([S+]([O-])c3c[nH]c4ccccc34)ccc2[nH]1` (stereo not drawn), the IC50 is 6.23 µM in assay [1], 3.96 µM in assay [2] and 5.24 µM in assay [3].
The like results for `COC(=O)Nc1nc2cc(Sc3c[nH]c4ccccc34)ccc2[nH]1` were, in that order, 0.39 µM, 2.62 µM and 0.88 µM.
For `COC(=O)Nc1nc2cc([Se]c3c(C)[nH]c4ccc(F)cc34)ccc2[nH]1`, in that order: 1.15 µM, 1.12 µM and 1.69 µM.
For `COC(=O)Nc1nc2cc([S+]([O-])c3c[nH]c4ccc(C#N)cc34)ccc2[nH]1` (stereo not drawn), in that order: above 10 µM, above 10 µM and 9.43 µM.
For the molecule `COC(=O)Nc1nc2cc([S+]([O-])c3c(C)[nH]c4ccc(Cl)cc34)ccc2[nH]1` (stereo not drawn), the IC50 in assay [1], in assay [2] and in assay [3] was above 10 µM each time.
Regarding `COC(=O)Nc1nc2cc(S(=O)(=O)c3c[nH]c4ccc(Br)cc34)ccc2[nH]1`, the IC50 was found to be 7.42 µM in assay [1], 7.44 µM in assay [2] and 3.18 µM in assay [3].
`COC(=O)Nc1nc2cc(S(=O)(=O)c3c(C)[nH]c4ccccc34)ccc2[nH]1`: the IC50 in assay [1], in assay [2] and in assay [3] was above 10 µM each time.
